In the library only some 2.5% were active in any assay of this set; here they are far more common.
T cell modulator: modulates CD8 T cell binding to vesicles. 2C CD8+ T cell-vesicle binding, flow cytometry; hits give low values. response (vesicle binding), % at 7 µM. actives 0.068% (n = 330,000);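 active means response, share of CD8 T cells binding vesicles, and their 90th percentile fluorescence all below set limits, cut at about 80% in these data, passing the limit was not always enough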;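 further: values below 100% mean blocked vesicle binding to the CD8+ T cells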
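Benchmarks: naked versus QL9-loaded vesicles / Assay system: purified 2C TCR transgenic mouse naive CD8+ T cells / Technique: high-throughput flow cytometry with anti-B7-1 and anti-CD8 staining / Timing: Cell–vesicle co-incubation 1.5 h at 37 °C, staining 20 min on ice / Read-out: percent CD8+ FL2 mean versus row control / Probe or stimulus: QL9-loaded Drosophila micro-vesicles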
MEKK2 mut-MEK5: signal of MEK5 binding to mutant human MEKK2 PB1 domain | bead flow cytometry, Alexa488-MEK5 binding to MEKK2 mutant | percent response, % at 10 µM | actives 0.35% (n = 290,000) | AID 1530; in the data active means percent response above about 24%, passing the limit was not always enough
UCH37 inh: blocks the human deubiquitinase UCH37; actives 0.33% (n = 330,000); inhibition, % (concentration not given with the values); Q9Y5K5; AID 588478; purified proteasome/UCH37, Ub-AMC cleavage fluorescence;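 active means mean inhibition over replicate wells above about 20%, limit read from the data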;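 further: 0% = compound-free wells with enzyme and 100% = wells lacking proteasome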
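Material: Human UCH37 enzyme supplied as purified proteasome complex | Schedule: 30 min compound-proteasome preincubation then 25 min substrate reaction, room temperature | Detection: AMC fluorescence from Ub-AMC cleavage, excitation 355 nm, emission 460 nm | Benchmarks: Wells without proteasome as full block, compound-free enzyme plus substrate as uninhibited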
MEKK2 WT-MEK5: raises or lowers MEK5 binding to wildtype human MEKK2 PB1 domain; bead flow cytometry, Alexa488-MEK5 binding to MEKK2 WT; actives lie on both sides; actives 1.1% (n = 290,000); AID 1531; binding response (% of control), % at 10 µM; in the data active means binding response below about 67% or above about 130%
MEKK3 PB1 HTS: modulators (inhibitors or enhancers) of MEK5 binding to human MEKK3 PB1 domain | binding response (% of control), % at 10 µM | Q99759 | bead-based flow cytometry, Alexa488-MEK5 binding to MEKK3; actives lie on both sides; 0 = blocked by unlabeled MEK5, 100 = vehicle | actives 1.4% (n = 290,000);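 active means binding response more than 3 SD above or below the average of its plate-row segment, actives on both sides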;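 further: Alexa488 bead fluorescence after subtracting the streptavidin-only scavenger bead signal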
Target sequence (Q99759 whole entry, looked up, the tested form may be a part): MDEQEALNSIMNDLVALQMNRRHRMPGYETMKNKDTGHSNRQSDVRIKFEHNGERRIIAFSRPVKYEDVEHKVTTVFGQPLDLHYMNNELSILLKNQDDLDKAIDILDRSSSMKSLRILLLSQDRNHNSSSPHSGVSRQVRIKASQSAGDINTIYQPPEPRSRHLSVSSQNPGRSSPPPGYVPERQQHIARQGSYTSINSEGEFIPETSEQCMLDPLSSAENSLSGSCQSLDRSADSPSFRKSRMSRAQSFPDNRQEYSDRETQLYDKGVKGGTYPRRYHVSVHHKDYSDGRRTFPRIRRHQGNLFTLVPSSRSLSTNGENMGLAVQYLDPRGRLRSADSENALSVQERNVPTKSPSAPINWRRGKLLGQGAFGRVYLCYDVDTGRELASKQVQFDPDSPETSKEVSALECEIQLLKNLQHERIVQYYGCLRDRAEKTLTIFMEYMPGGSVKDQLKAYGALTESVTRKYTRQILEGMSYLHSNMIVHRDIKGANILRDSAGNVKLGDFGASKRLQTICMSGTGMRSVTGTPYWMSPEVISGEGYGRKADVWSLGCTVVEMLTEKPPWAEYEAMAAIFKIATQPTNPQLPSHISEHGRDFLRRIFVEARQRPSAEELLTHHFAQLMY
Rce1 inhib: blocks yeast Ras-converting enzyme | actives 0.27% (n = 290,000) | Q03530 | AID 2563 | yeast membranes, quenched prenylated peptide cleavage fluorescence | calls only;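 active means fall in fluorescence gain of 50% or more versus controls, with final raw signal at or below 3038400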;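 further: plate controls were neutral control wells for no effect and wells lacking membranes for full effect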
MEKK2wt confirm: raises or lowers MEK5 binding to wildtype human MEKK2, retest | shares compounds with MEKK3 PB1 HTS | bead flow cytometry, Alexa488-MEK5 binding to MEKK2 WT; actives lie on both sides | binding response (% of control), % at 10 µM | actives 2.4% (n = 5,900); in the data active means binding response below about 16% or above about 210%; inactive means in between
MEKK2mut confirm: signal of MEK5 binding to mutant human MEKK2, retest; shares compounds with MEKK3 PB1 HTS; bead flow cytometry, Alexa488-MEK5 binding to MEKK2 mutant; percent response, % at 10 µM; actives 2% (n = 5,900); AID 1893; in the data active means percent response mostly above about 71%, no sharp cut-off; inactive means mostly below about 38%;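 further: higher means compound restores mutant binding toward wildtype level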
MEKK3 confirm: MEKK3-MEK5 PB1 inhibition, single concentration confirmation. binding response (% of control), % at 10 µM. actives 1.8% (n = 5,900). bead flow cytometry, Alexa488-MEK5 binding to MEKK3; hits give low values. shares compounds with MEKK3 PB1 HTS;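 active means binding response below 72% of control, or above a set upper limit, though filed actives all read lower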;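 further: 100% = DMSO only wells and 0% = binding blocked by excess unlabeled MEK5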
* marks the source's active call; other numbers are inactive results; i = inactive; . = not tested or not shown; [ ] = dose if it differs, or a comment.

SMILES	T cell modulator	MEKK2 mut-MEK5	UCH37 inh	MEKK2 WT-MEK5	MEKK3 PB1 HTS	Rce1 inhib	MEKK2wt confirm	MEKK2mut confirm	MEKK3 confirm
NC1=NC2(CCCCC2)N=C(Nc2ccc(Br)cc2)N1	303.6	36.0	9.3	141.0*	107.0	i	120.0	6.0	101.0
COc1cc(CN2CCC(CO)(Cc3cccc(C(F)(F)F)c3)CC2)ccc1F	176.7	-23.0	4.1	69.0	42.0*[inhibitor]	i	122.0	7.0	102.0
FC(F)(F)c1cc(CCN2CCNC[C@@H]2Cc2ccccc2)cc(C(F)(F)F)c1	441.6	15.0	0.3	146.0*	113.0	i	136.0	39.0	111.0
O=C1CCc2ccccc2N1	583.5	1.0	0.5	100.0	99.0	i	.	.	.
C=CCC[C@@H](Cc1ccc(F)cc1)C(=O)OC[C@H](C)NC(=O)[C@@H](CC=C)CC(=O)N[C@@H](CO)Cc1ccccc1	i	.	-0.3	.	.	.	.	.	.
CCOc1ccc(C(=O)Nc2ccccc2CC)cc1[N+](=O)[O-]	198.9	-2.0	3.9	87.0	50.0*[inhibitor]	i	94.0	-26.0	89.0
COc1cccc(Nc2nc(-c3sc(NC(=O)c4ccccc4)nc3C)cs2)c1	.	15.0	-20.8	143.0*	107.0	i	119.0	12.0	102.0
Cc1ccc(C(C)n2cc(C(=O)NCc3ccncc3)nn2)cc1 (stereo not given)	236.1	-9.0	-0.9	0.0*[inhibitor]	1.0*[inhibitor]	i	101.0	-4.0	104.0
COc1ccc(OC)c(C=NNC(=O)CCN2CCN(C(c3ccccc3)c3ccccc3)CC2)c1	.	.	-22.1	.	.	.	.	.	.
CC(C)ON=C1C(=O)N(c2ccccc2)c2ccccc21	.	.	2.1	.	.	.	.	.	.
Cc1cccc(CN2C(=O)/C(=C\c3ccc(C(=O)NCCN4CCOCC4)cc3)Sc3ccccc32)c1	420.7	9.0	-33.2	130.0	107.0	i	.	.	.
CN(C)c1ccc(/C=C/c2cccc[n+]2[O-])cc1	504.7	-4.0	.	99.0	99.0	.	.	.	.
Cc1nnc(SCC(=O)NC23CC4CC(CC(C4)C2)C3)s1	165.9	-1.0	0.4	98.0	101.0	i	.	.	.
C/C(=N\NC(=S)Nc1cccc(C)c1)c1ccco1	436.9	-18.0	.	9.0*[inhibitor]	7.0*[inhibitor]	i	106.0	5.0	105.0
COc1ccc(CC(=O)NN=C(C)c2cccnc2)cc1OC	.	.	-2.5	.	.	.	.	.	.
CC(=O)Nc1ccc(S(=O)(=O)NCC2CCC(C(=O)NCc3ccccc3)CC2)cc1 (stereo not given)	333.6	1.0	5.0	129.0	138.0*	i	101.0	4.0	101.0
CCN1CCN(c2cc(N3CCc4ccccc4C3)c(F)cc2[N+](=O)[O-])CC1	161.0	39.0	5.9	151.0*	100.0	i	153.0	22.0	110.0
O=[N+]([O-])c1ccc(NN=Cc2c[nH]c3ccccc23)cc1	.	.	8.6	.	.	.	.	.	.
COc1cccc2cc(C(=O)N3CC(C)OC(C)C3)c(=O)oc12 (stereo not given)	115.8	-3.0	-3.0	99.0	99.0	i	.	.	.
Cc1c(C(=O)Nc2ccc(Cl)cc2)c2ccccn2c1C(=O)c1ccccc1	153.9	5.0	-28.1	116.0	126.0*	i	83.0	-4.0	87.0
CSc1nc2c(c(=O)[nH]1)C(c1ccccc1)C1=C(CC(C)(C)CC1=O)N2 (stereo not given)	183.5	4.0	.	121.0	131.0*	.	104.0	4.0	111.0
COC1=C/C(=C/c2c(N)n3cc(C)sc3nc2=O)C=CC1=O	320.1	-4.0	13.4	92.0	91.0	i	.	.	.

Screens: PubChem, several laboratories
